Test results taken from PubChem BioAssay.
The source made the active and inactive calls.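 How the source made its calls, unless noted: active means GFP response above 150% of the DMSO level; inconclusive means fewer than 70 events counted for a yeast strain; inactive means the rest.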

How the values were obtained:
[1] = hit retest on RPL19A-GFP reporter strain – cell-based, S. cerevisiae, flow cytometry, cherry picks, mother/daughter gates, confirmation (AID 2270;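 active means GFP response below 50% of the DMSO control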); conditions: 3 h, at 10 µM, stronger effect = lower value, 100 = same GFP as DMSO wells
[2] = yeast TOR pathway reporter LAP4-GFP change – cell-based, cherry picks, flow cytometry, mother/daughter gates, confirmation (AID 2271;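 active means GFP response above 150% of the DMSO control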;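 further: ratio of sample to DMSO plate mean so 100% equals DMSO level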); conditions: S. cerevisiae LAP4-GFP strain, 3 h, at 10 µM, stronger effect = higher value, 100 means same as DMSO control
Procedure, shortened: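 Material – Alexa Fluor 633-labelled Saccharomyces cerevisiae GFP-fusion strain, single-plex · Incubation – compound exposure 3 h at 30 °C, end-over-end rotation · Measured by – GFP by flow cytometry · Measure – median GFP fluorescence as percent of plate-mean DMSO wells · Control set – positive rapamycin (400 ng/mL), negative DMSO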

[3] = TOR pathway reporter MEP2-GFP, retest of hits – S. cerevisiae, flow cytometry GFP, cherry picks, confirmation (AID 2272;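 active means GFP response above 150% of the DMSO control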;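 further: ratio of well signal to plate DMSO mean so 100% equals DMSO level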); conditions: S. cerevisiae MEP2-GFP strain, 3 h, at 10 µM, stronger effect = higher value
[4] = yeast AGP1-GFP fluorescence change, single-dose – cell-based, flow cytometry, S. cerevisiae, cherry picks, confirmation (AID 2273);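 further: median GFP channel fluorescence over the whole cell population gate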; conditions: S. cerevisiae AGP1-GFP strain, 3 h, at 10 µM
[5] = TOR pathway CIT2 reporter hit retest – S. cerevisiae, GFP fusion, cherry picks, mother/daughter gates, confirmation (AID 2274); conditions: S. cerevisiae CIT2-GFP strain, flow cytometry, 3 h, at 10 µM, stronger effect = higher value
[6] = measured here: daughter cell gate
[7] = measured here: mother cell gate
[8] = measured here: daughter cell gate response
[9] = measured here: mother cell gate response

| Compound | GFP response vs DMSO [1] | GFP response vs DMSO [1, 6] | GFP response vs DMSO [1, 7] | GFP response relative to DMSO [2] | GFP response relative to DMSO [2, 8] | GFP response relative to DMSO [2, 9] | GFP response vs DMSO [3] | GFP response, % of DMSO [4] | GFP response, % of DMSO [5] | GFP response, % of DMSO [5, 6] | GFP response, % of DMSO [5, 7] |
| --- | --- | --- | --- | --- | --- | --- | --- | --- | --- | --- | --- |
| COc1ccc(/C=C/C(=O)c2ccc(Cl)cc2)c(OC)c1 | 97.6% (inactive) | 98.9% | 96.1% | 104% (inactive) | 102% | 106% | 100% (inactive) | 90.2% (inactive) | 99.7% (inactive) | 99.1% | 97.3% |
| COc1ccc(NC2=C(Cl)C(=O)N(CCc3ccccc3)C2=O)c(OC)c1 | 98% (inactive) | 96.6% | 97.2% | 102% (inactive) | 101% | 104% | 98.8% (inactive) | 97.9% (inactive) | 98.4% (inactive) | 98.4% | 97.7% |
| COc1ccccc1N1C(=O)CC(Sc2ncccc2C(=O)O)C1=O (configuration not stated) | 100% (inactive) | 98.4% | 100% | 95% (inactive) | 95.6% | 97.2% | 100% (inactive) | 99.2% (inactive) | 100% (inactive) | 99.7% | 99.8% |
| CC(=O)S[C@@H]1CC2=CC(=O)CC[C@]2(C)[C@H]2CC[C@@]3(C)[C@@H](CC[C@@]34CCC(=O)O4)[C@H]12 | 101% (inactive) | 99.2% | 100% | 97.4% (inactive) | 97.2% | 98.3% | 100% (inactive) | 95.9% (inactive) | 99.1% (inactive) | 96.5% | 98.7% |
| N#Cc1cc([N+](=O)[O-])c(-n2nnc3ccccc32)c([N+](=O)[O-])c1 | 92.8% (inactive) | 94.7% | 88.8% | 172% (active) | 149% | 184% | 90.5% (inactive) | 98.2% (inactive) | 100% (inactive) | 99.2% | 93.2% |
| CN(C(=O)c1ccccc1Cl)c1ccccc1 | 100% (inactive) | 100% | 98.8% | 94.1% (inactive) | 96% | 93.4% | 97.2% (inactive) | 103% (inactive) | 101% (inactive) | 103% | 102% |
| COc1cc(NC(=O)c2cccs2)ccc1NC(=O)c1cc2ccccc2o1 | 97% (inactive) | 96.9% | 98.7% | 96.7% (inactive) | 99.2% | 95.1% | 100% (inactive) | 99.9% (inactive) | 101% (inactive) | 101% | 101% |
| COc1ccc(C2=NN(S(C)(=O)=O)C(c3ccc4nccnc4c3)C2)cc1 (configuration not stated) | 101% (inactive) | 99.8% | 102% | 99.8% (inactive) | 103% | 103% | 102% (inactive) | 97.6% (inactive) | 92.6% (inactive) | 93.2% | 91.2% |
| COc1ccc(N2C(=O)c3cccc4cccc(c34)C2=O)nn1 | 98% (inactive) | 97.3% | 98.7% | 89% (inactive) | 91% | 91.1% | 97.8% (inactive) | 98% (inactive) | 92.6% (inactive) | 93.2% | 91.2% |
| CN1CCN(CC(=O)N2CCn3c4c(c5cc(C6CCCCC6)ccc53)CCCC42)CC1 (configuration not stated) | 90.7% (inactive) | 86.4% | 92.7% | 116% (inactive) | 109% | 119% | 108% (inactive) | 95.8% (inactive) | 90.7% (inactive) | 89% | 88.6% |
| CSC1=NC(=O)/C(=C/c2ccc(SC)cc2)S1 | 95.1% (inactive) | 78% | 92.5% | 138% (inactive) | 115% | 134% | 110% (inactive) | 107% (inactive) | 75% (inactive) | 78.1% | 70.3% |
| COc1cccc2c1Oc1ncccc1N(C(=O)CCC(=O)NCc1ccccc1Cl)C2 | 95.6% (inactive) | 97.9% | 95.8% | 97% (inactive) | 97.5% | 96.2% | 99% (inactive) | 99.6% (inactive) | 103% (inactive) | 103% | 103% |
| COc1ccc(C(=O)/C=C/c2ccccc2C(F)(F)F)cc1 | 100% (inactive) | 99.1% | 99.5% | 99.2% (inactive) | 99.2% | 98.3% | 100% (inactive) | 99.7% (inactive) | 107% (inactive) | 106% | 107% |
| O=C(/C=C/c1ccc(F)cc1)c1ccccc1Br | 98% (inactive) | 98.1% | 98.3% | 112% (inactive) | 112% | 116% | 103% (inactive) | 98.1% (inactive) | 93.4% (inactive) | 93.7% | 89.8% |
| CCCn1c(=O)c(C(=O)Nc2ccccc2C(=O)OCC)c(O)c2ccccc21 | 95.1% (inactive) | 96.7% | 95.2% | 95.3% (inactive) | 94.4% | 97.4% | 108% (inactive) | 110% (inactive) | 100% (inactive) | 103% | 100% |
| Cc1ccc(N2C(=O)C3C4C=CC(CNC(=S)Nc5ccc(F)cc5)(O4)C3C2=O)cc1 (configuration not stated) | 98.4% (inactive) | 99.9% | 97.5% | 102% (inactive) | 103% | 103% | 108% (inactive) | 105% (inactive) | 110% (inactive) | 110% | 110% |
| CCS(=O)(=O)N1N=C(c2ccccc2)CC1c1ccc2nccnc2c1 (configuration not stated) | 98.4% (inactive) | 98.9% | 99.3% | 105% (inactive) | 103% | 104% | 116% (inactive) | 104% (inactive) | 105% (inactive) | 105% | 107% |
| COc1ccccc1N1C(=O)c2cccc3c(C(=O)O)ccc(c23)C1=O | 98.8% (inactive) | 99.1% | 98.7% | 101% (inactive) | 101% | 98.3% | 105% (inactive) | 97.4% (inactive) | 99.7% (inactive) | 101% | 98.5% |
| COC(=O)Cn1c(C)c(/C=C/c2cc[n+](C)cc2)c2ccccc21 | 100% (inactive) | 99.6% | 101% | 119% (inactive) | 121% | 117% | 129% (inactive) | 99.7% (inactive) | 117% (inactive) | 121% | 113% |
| CCNC(=O)/C(C#N)=C/c1c(N2CC(C)OC(C)C2)nc2ccccn2c1=O (configuration not stated) | 97.8% (inactive) | 99.3% | 98.1% | 99.5% (inactive) | 102% | 99.4% | 99% (inactive) | 106% (inactive) | 103% (inactive) | 103% | 104% |
| COc1ccc(N=Cc2cc(Cc3ccccc3Cl)cc([N+](=O)[O-])c2O)cc1OC | 93.4% (inactive) | 93% | 86.5% | 142% (inactive) | 114% | 147% | 120% (inactive) | 96.7% (inactive) | 96.5% (inactive) | 86.7% | 96.6% |
| COC(=O)c1ccc(Sc2ccccn2)c([N+](=O)[O-])c1 | 97.8% (inactive) | 101% | 97.7% | 99.5% (inactive) | 101% | 100% | 109% (inactive) | 98% (inactive) | 105% (inactive) | 105% | 104% |
| Clc1cnc(N/N=C/c2cccs2)c(Cl)c1 | 105% (inactive) | 100% | 103% | 178% (active) | 158% | 172% | 126% (inactive) | 98.2% (inactive) | 103% (inactive) | 110% | 97.1% |
| CCN(CC(=O)NC(C)(C)C)C(=O)COc1c(Cl)cc(Cl)c2ccc(C)nc12 | 100% (inactive) | 101% | 99.7% | 127% (inactive) | 121% | 125% | 126% (inactive) | 102% (inactive) | 108% (inactive) | 111% | 100% |
| COc1ccc(-c2ccc(SCC(=O)N3c4ccccc4CC3C)nn2)cc1OC (configuration not stated) | 99.1% (inactive) | 98% | 99.3% | 100% (inactive) | 101% | 101% | 102% (inactive) | 99.3% (inactive) | 96.4% (inactive) | 96.4% | 95.6% |
| NC(=O)c1ccccc1-c1nc(-c2ccccc2)no1 | 97.6% (inactive) | 96.1% | 96.7% | 101% (inactive) | 97.5% | 102% | 109% (inactive) | 102% (inactive) | 105% (inactive) | 101% | 104% |
| Fc1ccc(C2CC(c3ccccc3)n3ncnc3N2)cc1 (configuration not stated) | 96.8% (inactive) | 95.3% | 98% | 93.8% (inactive) | 94.1% | 97.2% | 100% (inactive) | 94.3% (inactive) | 92.6% (inactive) | 94.8% | 91.2% |
